Experimental data gathered from unrelated publications.
Protocols differ between the studies behind these lines.
Cell line: HL-60
Effect on: cell growth or viability

For `COc1cc(Nc2nccc(-c3cnn4nc(OC)ccc34)n2)cc(C(F)(F)F)c1`, the IC50 was 210 nM (ATP luminescence).
With `N[C@@H](CC(=O)N1CCN(C(c2ccc(F)cc2)c2ccc(F)cc2)CC1)C(=O)N1Cc2ccccc2C1` the IC50 was 2710 nM (ATP luminescence; 48 h).
`CCn1c(-c2nnc(NC(=O)c3cc4c([nH]c5ccccc54)c(-c4ccc(OC)cc4)n3)s2)cc2ccccc21` has an IC50 of 46200 nM (MTT; 72 h).
The IC50 of `COc1ccc(C(=O)c2ccccc2)c(O)c1` is reported as about 120000 nM (resazurin; 72 h, dark).
`CC(C)[C@H](N)C(=O)N1CCC[C@H]1B(O)O` has an IC50 of 115 nM (ATP luminescence; 48 h).
With `CCCCN(Cc1ccc(C(=O)NO)cc1)C(=O)Nc1ccccc1` the IC50 was 894 nM (ATP luminescence; 72 h).
The IC50 of `COc1cc([C@@H]2c3cc4c(cc3[C@@H](O[C@@H]3O[C@@H]5CO[C@@H](C)O[C@H]5[C@H](O)[C@H]3O)[C@H]3COC(=O)[C@H]23)OCO4)cc(OC)c1O` is reported as 310 nM (MTT; 48 h).
`O=C(Nc1nnc(-c2cc3ccccc3[nH]2)s1)c1cc2c([nH]c3ccccc32)c(-c2ccc(F)cc2)n1` gave an IC50 of 9850 nM (MTT; 72 h).
The IC50 of `CN1c2ccccc2C(=O)N2[C@H](C(=O)Nc3ccc(C(=O)Nc4ccccc4N)cc3)Cc3c([nH]c4ccccc34)[C@@H]12` is reported as 560 nM.
For `CCCON(Cc1ccc(C(=O)NO)cc1)C(=O)Nc1ccccc1`, the IC50 was 1690 nM (ATP luminescence; 72 h).
With `COc1cc(/C=C/C(=O)CC(=O)/C=C/c2ccc(O)c(OC)c2)ccc1O` the IC50 was 4100 nM (resazurin; 72 h, dark).
`COc1cc(-c2nc(C(=O)Nc3nnc(-c4cc5ccccc5n4C)s3)cc3c2[nH]c2ccccc23)cc(OC)c1OC` has an IC50 of 10000 nM (MTT; 72 h).
